Test results reported in ChEMBL document CHEMBL1122803, “Folate antagonists. 22. Antimalarial and antibacterial effects of 2,4-diamino-6-quinazolinesulfonamides” (1984).
In brackets after ≈: the same amount, converted by molar mass.

What was measured:
Type in all cases: functional
Plasmodium berghei [1] = test: Antimalarial activity as change in MST for drug-sensitive Plasmodium berghei infected mice (Mus musculus) at 80mg/kg subcutaneous dose over 72h
Plasmodium berghei [2] = test: Antimalarial activity as change in MST for drug-sensitive Plasmodium berghei infected mice (Mus musculus) at 640 mg/kg subcutaneous dose over 72 hr
Plasmodium berghei [3] = test: Antimalarial activity as change in MST for drug-sensitive Plasmodium berghei infected mice (Mus musculus) at 40 mg/kg subcutaneous dose over 72hr
Plasmodium berghei [4] = test: Antimalarial activity as change in MST against drug-sensitive Plasmodium berghei infected mice (Mus musculus) at 160 mg/kg subcutaneous dose after 72h
Plasmodium berghei [5] = test: Antimalarial activity as change in MST against drug-sensitive Plasmodium berghei infected mice (Mus musculus) at 20 mg/kg subcutaneous dose after 72h
Plasmodium berghei [6] = test: Antimalarial activity as change in MST against drug-sensitive Plasmodium berghei infected mice (Mus musculus) at 320 mg/kg subcutaneous dose after 72 hr
Escherichia coli [7] = test: Compound was tested in vitro against Escherichia coli Vogel. by gradient-plate test.
How it was run: (§1)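 Antibacterial testing in vitro by gradient-plate test. Read-out was the minimum inhibitory concentration, with values exceeding 25 reported as >25.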

Enterococcus faecalis = test: In vitro antibacterial activity against Streptococcus faecalis MGH-2.; how it was run: as §1
Pseudomonas aeruginosa [8] = test: In vitro against Pseudomonas aeruginosa 28. by gradient-plate test; how it was run: as §1
Staphylococcus aureus [9] = test: In vitro antibacterial activity against […] U.C-76.; how it was run: as §1
Staphylococcus aureus [10] = test: In vitro antibacterial activity against […] S 18713.; how it was run: as §1
[11] = system: Mycobacterium tuberculosis; test: In vitro antibacterial activity against Mycobacterium tuberculosis H37Rv.
How it was run: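 Mycobacterium tuberculosis tested in vitro by gradient-plate test; minimum inhibitory concentration reported.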

Shigella sonnei = test: In vitro antibacterial activity against Shigella sonnei C-10.; how it was run: as §1
Plasmodium berghei [12] = test: Antimalarial activity as change in MST against drug-sensitive Plasmodium berghei infected mice (Mus musculus) at 160 mg/kg subcutaneous dose after 72 hr
Plasmodium berghei [13] = test: Antimalarial activity as survivor numbers at day 60 for drug-sensitive Plasmodium berghei infected mice (Mus musculus) at 640 mg/kg subcutaneous dose over 72 hr
How it was run: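 Mice infected with drug-sensitive P. berghei got one subcutaneous dose in sesame or peanut oil 72 h postinfection. Read-out is the number of mice alive at 60 days postinfection, termed "cured", without subinoculation to confirm parasitological cure. Groups of five per dose, or 10 where indicated.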

Plasmodium berghei [14] = test: Antimalarial activity as change in MST for drug-sensitive Plasmodium berghei infected mice (Mus musculus) at 40 mg/kg subcutaneous dose over 72 hr
Escherichia coli [15] = test: Tested in vitro against Escherichia coli Vogel. by gradient-plate test; how it was run: as §1
Plasmodium berghei [16] = test: Antimalarial activity as change in MST for drug-sensitive Plasmodium berghei infected mice (Mus musculus) at 80 mg/kg subcutaneous dose over 72 hr
Plasmodium berghei [17] = test: Antimalarial activity as toxic deaths 2-5 days post infection for drug-sensitive Plasmodium berghei infected mice (Mus musculus) at 640 mg/kg subcutaneous dose over 72 hr
How it was run: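 P. berghei (drug-sensitive) infected mice dosed once subcutaneously 72 h postinfection, compound in sesame or peanut oil. Read-out is the count of deaths on days 2–5 after infection, attributed to drug toxicity. Five animals per dose level, or 10 where indicated.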

Pseudomonas aeruginosa [18] = test: Compound was tested in vitro against Pseudomonas aeruginosa 28. by gradient-plate test.; how it was run: as §1
Plasmodium berghei [19] = test: Antimalarial activity as change in MST for drug-sensitive Plasmodium berghei infected mice (Mus musculus) after 72 hrs at 320 mg/kg subcutaneous dose

Compound | Delta MST (Plasmodium berghei [1]) [days] | Delta MST (Plasmodium berghei [2]) [days] | Delta MST (Plasmodium berghei [3]) [days] | Delta MST (Plasmodium berghei [4]) [days] | Delta MST (Plasmodium berghei [5]) [days] | Delta MST (Plasmodium berghei [6]) [days] | MIC (Enterococcus faecalis) [µg/mL] | MIC (Pseudomonas aeruginosa [8]) [µg/mL] | MIC (Staphylococcus aureus [9]) [µg/mL] | MIC (Staphylococcus aureus [10]) [µg/mL] | MIC [11] [µg/mL] | MIC (Shigella sonnei) [µg/mL] | Delta MST (Plasmodium berghei [14]) [days] | MIC (Escherichia coli [15]) [µg/mL] | other results
Nc1nc(N)c2cc(S(=O)(=O)Nc3ccc(Cl)cc3)ccc2n1 | 4.9 | 13.9 | 0.7 | 9.3 | 0.5 | 14.7 | – | – | – | – | – | – | – | – | –
CCN(CC)CCN(C)S(=O)(=O)c1ccc2nc(N)nc(N)c2c1 | – | 0.3 | 0.1 | 0.3 | – | – | 20 (≈ 56.7 µM) | > 25 | > 25 | > 25 | > 25 | > 25 | – | – | MIC (Escherichia coli [7]): > 25 µg/mL
CCCN(CCC)S(=O)(=O)c1ccc2nc(N)nc(N)c2c1 | – | 1.3 | 0.3 | – | – | – | – | – | – | – | – | – | – | – | Delta MST (Plasmodium berghei [12]): 0.4 days
Nc1nc(N)c2cc(S(=O)(=O)N3CCCCC3)ccc2n1 | 4.7 | – | – | 10.2 | 1.1 | 12.9 | < 0.25 | > 25 | < 0.25 | < 0.25 | 10 (≈ 32.5 µM) | 0.5 (≈ 1.63 µM) | 4.4 | – | MIC (Escherichia coli [7]): < 0.25 µg/mL; survivors at day 60 (Plasmodium berghei [13]): 5
Nc1nc(N)c2cc(S(=O)(=O)N3CCCCC3Cc3ccccc3)ccc2n1 (stereo unspecified) | – | 0.5 | 0.3 | 0.3 | – | – | < 0.25 | > 25 | 2 (≈ 5.03 µM) | > 25 | > 25 | > 25 | – | > 25 | –
CCOC(=O)N1CCN(S(=O)(=O)c2ccc3nc(N)nc(N)c3c2)CC1 | 0.5 | – | 0.2 | 4.1 | 0.1 | 4.7 | 2 (≈ 5.26 µM) | > 25 | 2 (≈ 5.26 µM) | > 25 | > 25 | > 25 | – | > 25 | survivors at day 60 (Plasmodium berghei [13]): 4
CC(C)N(C)S(=O)(=O)c1ccc2nc(N)nc(N)c2c1 | – | – | 0.7 | 7.3 | 0.5 | 6.9 | – | – | – | – | – | – | – | – | Delta MST (Plasmodium berghei [16]): 4 days
CN(Cc1ccc(Cl)c(Cl)c1)S(=O)(=O)c1ccc2nc(N)nc(N)c2c1 | 0.5 | 9.5 | – | 0.5 | 0.3 | 4.1 | > 25 | > 25 | > 25 | > 25 | > 25 | > 25 | 0.3 | > 25 | –
Nc1nc(N)c2cc(S(=O)(=O)N3CCC(N4CCCCC4)CC3)ccc2n1 | 0.5 | 3.9 | 0.3 | 0.7 | – | 2.1 | > 25 | > 25 | > 25 | > 25 | > 25 | > 25 | – | > 25 | –
Cc1c(S(=O)(=O)N(C)C)ccc2nc(N)nc(N)c12 | – | – | – | – | – | – | < 0.25 | > 25 | 2 (≈ 7.11 µM) | 2.5 (≈ 8.89 µM) | > 25 | 1.5 (≈ 5.33 µM) | 1.1 | < 0.25 | toxic deaths (Plasmodium berghei [17]): 5
Nc1nc(N)c2cc(S(=O)(=O)Nc3ccc4ccccc4c3)ccc2n1 | – | 5.3 | – | 1.1 | 0.3 | 1.5 | 5 (≈ 13.7 µM) | > 25 | > 25 | > 25 | – | > 25 | 0.3 | > 25 | Delta MST (Plasmodium berghei [16]): 0.5 days
CN(c1ccccc1)S(=O)(=O)c1ccc2nc(N)nc(N)c2c1 | 3.1 | 13.9 | – | 8.3 | 0.5 | 11.5 | > 25 | > 25 | > 25 | > 25 | > 25 | > 25 | 0.5 | > 25 | –
CN(c1cccc(Cl)c1)S(=O)(=O)c1ccc2nc(N)nc(N)c2c1 | 0.5 | 11.9 | 0.3 | 4.5 | 0.3 | 6.9 | > 25 | – | > 25 | > 25 | > 25 | > 25 | – | > 25 | MIC (Pseudomonas aeruginosa [18]): > 25 µg/mL
Nc1nc(N)c2cc(S(=O)(=O)N(CCO)CCO)ccc2n1 | 0.5 | 8.1 | – | 1.3 | 0.3 | 4.1 | – | – | – | – | – | – | 0.3 | – | –
CCN(CC)S(=O)(=O)c1ccc2nc(N)nc(N)c2c1Cl | 4.3 | – | 2.3 | – | – | 18.9 | < 0.25 | > 25 | 10 (≈ 30.3 µM) | > 25 | > 25 | > 25 | – | > 25 | Delta MST (Plasmodium berghei [12]): 14.9 days; toxic deaths (Plasmodium berghei [17]): 5
Nc1nc(N)c2cc(S(=O)(=O)N3CCSCC3)ccc2n1 | 3.5 | 12.6 | 2.5 | 8.3 | 1.7 | – | < 0.25 | > 25 | < 0.25 | < 0.25 | > 25 | 2 (≈ 6.15 µM) | – | 2 (≈ 6.15 µM) | Delta MST (Plasmodium berghei [19]): 9.6 days
Nc1nc(N)c2cc(S(=O)(=O)Nc3cccc(Br)c3)ccc2n1 | 0.5 | 4.1 | 0.3 | 0.5 | 0.3 | 1.7 | > 25 | > 25 | > 25 | > 25 | > 25 | > 25 | – | > 25 | –
